The values that follow come from ChEMBL document CHEMBL4513216, “Probing the Open Global Health Chemical Diversity Library for Multistage-Active Starting Points for Next-Generation Antimalarials” (ACS Infect Dis, 2020).

The data set is described as follows: Toxicity liver stage against HepG2, at 10uM. It counts as cell-based. Also on record: test concentration 10 uM, cell line HepG2-A16-CD81EGFP. The settings on record: human, HepG2-A16-CD81EGFP cells; read-out: INHIBITION
An outline of the steps:
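Uninfected HepG2-A16-CD81EGFP cells, 3 × 10^3 per well, 1536-well, plated on prespotted compound at 10 μM final, parasite-free screening media added to match infected plates; puromycin 10 μM positive, DMSO 0.5% negative; run in parallel with 48 h PbLuc assay at 37 °C, 5% CO2; viability by CellTiter-Glo luminescence, normalized to controls.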
As for `CC(C)(C)NC(=O)CN1CCCN(c2ccc(C#N)cn2)CC1`, the cytotoxicity at 10 µM was -4.31%.

As to `Cc1[nH]ncc1CCCNC(=O)Nc1ccc(C#N)cc1`, the cytotoxicity at 10 µM was determined as 1.8%. On to `F[C@@H]1CN(Cc2ccccc2)C[C@@H]1OCc1nc2ccccc2[nH]1`, for which the cytotoxicity at 10 µM stood at 4.61%. For `O=C([C@@H]1Cc2[nH]cnc2CN1Cc1cc2ccccc2o1)N1CCCC1`, the cytotoxicity at 10 µM is 2.23%. With `O=c1n(Cc2ccc(F)cc2)nc2ncccn12`, the cytotoxicity at 10 µM is -8.18%. Then `CCCn1cnc2c(cnn2-c2cccc(C)c2C)c1=O`, with -8.17%. As to `O=C(NCc1ccco1)[C@H]1C[C@H]2OCC[C@H]2N(C(=O)c2ccnnc2)C1`, the cytotoxicity at 10 µM was -10.3%. Then `CS(=O)(=O)NC[C@@H]1OC[C@H]2CN(C(=O)c3cnccn3)CC[C@H]21`, with 2.98%. Then `CS(=O)(=O)N1CCC2(COCc3cnc(-c4ccccc4)nc32)C1` (configuration not stated), with 1.22%; and `Cc1cc(O)c(OCC(=O)/N=c2\[nH]c(C)c(C)s2)cn1`, with 8.6%; and `OCCNc1nc(Nc2ccccc2)c2nccnc2n1`, with 3.72%.

Take `CC(C)NC(=O)c1ccc2c(c1)nc1n2CCN(C(C)C)C1`: the cytotoxicity at 10 µM was 3.54%.

With `COc1ccc2nnc(C(=O)NC3CCCC3)nc2c1`, the cytotoxicity at 10 µM amounted to 6.17%.

As for `CCn1cc(CN(C)S(=O)(=O)c2ccc(Cl)cc2)cn1`, the cytotoxicity at 10 µM was found to be 3.77%. The figure for `CCOc1cccc(NC(=O)c2cc[nH]n2)n1` is 3.51%; for `COCC(=O)Nc1ccc(C)cc1-c1nc(C2CC2)no1` it is -3.67%; for `NC(=O)c1ccc(N2CCN(CCCc3cn[nH]c3)CC2)cc1` it is -153%.

As for `COc1ncccc1CNCc1cnc(N2CCOCC2)nc1`, the cytotoxicity at 10 µM amounted to 2.38%. In the case of `O=C(NCC1CC1)c1ccc(NC(=O)c2ccco2)cc1`, the cytotoxicity at 10 µM was 7.91%. Consider `COc1ccc(OC)c(-c2csc(-c3cccc(C(=O)O)c3)n2)c1`, for which the cytotoxicity at 10 µM stood at 3.75%.

For the molecule `COCCNC(=O)NCC(C)c1ccccc1OC` (configuration not stated), the cytotoxicity at 10 µM amounted to 0.284%.

In the case of `CCc1nc(CN2CCCN(C(=O)c3cccn3C)CC2)cs1`, the cytotoxicity at 10 µM was 3.41%. Turning to `CCn1ccnc1CN1CCN(c2ncnc3ccccc23)CC1`, the cytotoxicity at 10 µM is -1.8%. The figure for `Cc1noc(C)c1CCCNC(=O)C1CCCN(C(=O)C2CC2)C1` (configuration not stated) is -0.185%; for `Cn1c(NCC(=O)N2CCCCC2)c(C#N)c(=O)n(C)c1=O` it is 5.83%. The figure for `COc1ccc(N(C)C(=O)c2ccc(Cl)c(S(C)(=O)=O)c2)cn1` is -11.2%. The figure for `Cc1ccc(S(=O)(=O)NC(=O)COc2cccc(C#N)c2)c(C)c1` is 3.73%. With `CC(NC(=O)Nc1cc(F)cc(F)c1)c1nc[nH]n1` (configuration not stated), the cytotoxicity at 10 µM was -4.02%.

Regarding `Fc1cccc(-n2cccn2)c1NCc1nnc(C2CC2)o1`, the cytotoxicity at 10 µM was -5.48%. The figure for `Cc1cc(NC(=O)N2CCOC(C(N)=O)C2)ccc1Br` (configuration not stated) is -154%; for `Cc1ccc(C(=O)NCC2Cc3ccccc3O2)cc1S(C)(=O)=O` (configuration not stated) it is 1.05%; for `COc1ncnc(N)c1CNCC(C)SC` (configuration not stated) it is -0.554%. Turning to `O=C1CC(CNc2cncc(Cl)n2)c2ccccc2N1` (configuration not stated), the cytotoxicity at 10 µM was -0.99%.

With `CCC1CN(c2cnn(-c3ccccc3)c(=O)c2Cl)CCO1` (configuration not stated), the cytotoxicity at 10 µM is -17.4%. `CCCN(CCC)S(=O)(=O)NCCc1cc(C)ccc1OC`: the cytotoxicity at 10 µM worked out at 7.75%. Then `Cc1cc(CNC(=O)c2cc(C(C)C)n(C)n2)ccc1S(C)(=O)=O`, with -3.11%; and `COCCN(CCN(C)C)C(=O)NC1CCc2ccccc2C1` (configuration not stated), with -5.17%; and `CC(C)OCc1cccc(NC(=O)N2CCCC(CCC(N)=O)C2)c1` (configuration not stated), with 3.49%. Then `Cc1ccccc1C(NC(=O)CNC(=O)c1ccoc1C)C(C)C` (configuration not stated), with 2.74%; and `CCc1cnc(NC(=O)NC2CCN(C3CCCC3)CC2)s1`, with -7.27%; and `Cc1cccc(CC(=O)Nc2cccnc2N2CCC(CO)CC2)c1`, with -2.23%. The figure for `O=C(CNc1ccc(OC2CCOC2)cc1)NCc1ccc(F)cc1` (configuration not stated) is 3.4%; for `CC(=O)c1cccc(NCC(=O)NC(N)=O)c1` it is 2.54%.

For `CCOC(=O)N1CCC2(CC1)N=C(CCC(C)C)NC2=O`, the cytotoxicity at 10 µM was -6.55%. Then `Cn1c(Cn2ccnc2)nnc1C1CCN(C(=O)c2ccoc2)CC1`, with -120%; and `CC(C)Cc1cc(C(=O)NCC2CCCN(c3ccccn3)C2)on1` (configuration not stated), with 0.101%; and `CN1CCCC2(CCN(c3cccc(C(F)(F)F)n3)C2)C1=O` (configuration not stated), with 7.87%. The figure for `COc1ccccc1[C@@H]1CN(Cc2cnc(N(C)C)nc2)C[C@H]1C(=O)O` is -3.89%; for `CC(C)Cc1cc(C(=O)NCC2CCCN(Cc3ccco3)C2)on1` (configuration not stated) it is -5.12%; for `O=C(Nc1ccc(-c2ccco2)cc1)C1CCCN(Cc2ccon2)C1` (configuration not stated) it is 1.17%. The figure for `CC(C1CCN(Cc2ccccc2OC(F)F)CC1)N1CCOCC1` (configuration not stated) is -7.4%; for `O=c1[nH]c2ccccc2cc1CN(Cc1ccccn1)CC1CCCO1` (configuration not stated) it is -4.84%; for `CC(O)C1CCN(C(=O)Nc2nc(-c3ccccc3)ns2)CC1` (configuration not stated) it is -135%. `COc1cc2[nH]c(=O)c(CN3CCC[C@@H]3C(N)=O)cc2c(OC)c1OC`: the cytotoxicity at 10 µM is -6.84%. For `Cc1cc(C(=O)N2CCC3(CCC(=O)N(CC(N)=O)C3)CC2)ccc1O`, the cytotoxicity at 10 µM was -7.5%.

Consider `CC(NC(=O)c1cc2n(n1)CCCN(C)C2)c1cn2ncsc2n1` (configuration not stated), for which the cytotoxicity at 10 µM is -6.73%. Then `NC(=O)CCn1cc(CNCCCc2ccncc2)c2ccccc21`, with 7.28%. As for `Cc1ccc(NC(=O)N2CCCC(O)(CO)CC2)cc1Cl` (configuration not stated), the cytotoxicity at 10 µM is 1.96%. The figure for `COc1ncccc1-c1cc(C(=O)NC2CC2)ccn1` is -11.8%; for `OCC(CO)N1CCC(c2nnc(Cn3ccnc3)n2C2CC2)CC1` it is -4.36%. The figure for `COCCN(C)c1nc(-c2ccncc2)nc2c1CCN(C(C)=O)C2` is -2.16%; for `O=C1CC2(CCN(Cc3ccc(-c4ccn[nH]4)s3)CC2)CN1` it is -137%. Then `COc1ccc(OC)c(C2CCN(C3CCOCC3)C2)c1` (configuration not stated), with -6.28%; and `CCC(C(=O)NC(C)(C)C)n1cccc(OC)c1=O` (configuration not stated), with -1.04%; and `CCOCC(=O)N1CCc2c(ncnc2N2CCOCC2)C1`, with -6.63%. With `CC(=O)NC1CC(C)(C)Cc2c1cnn2-c1cccc(F)c1` (configuration not stated), the cytotoxicity at 10 µM is -144%.

Regarding `COCCCN1CC2(CCCN(c3ncnc4[nH]ccc34)C2)CCC1=O` (configuration not stated), the cytotoxicity at 10 µM was -4.67%. Then `CN(C)C(=O)Cc1ccc(NC(=O)NC2CCCCC2)cc1`, with -11.3%; and `CC(c1nc(C2CC2)no1)N1CCN(CCN2CCCC2=O)CC1` (configuration not stated), with -10.9%.

With `Cc1nc(CC(=O)N2CCc3nnc(N(C)C)cc3C2)cs1`, the cytotoxicity at 10 µM is -7.07%.

As for `COc1cc(C)nc(N2CCN(C(=O)CSC)CC2)n1`, the cytotoxicity at 10 µM was -6.42%. Then `Cc1cnn(CCNCc2csc(-c3ccsc3)n2)c1`, with -6.75%; and `CC(C)Oc1ncccc1CNC(=O)N1CCC(n2cccc2)CC1`, with 3.48%; and `CC(Cn1cccn1)NC(=O)NCCc1cccs1` (configuration not stated), with -15.3%.

Consider `c1csc(-c2noc(CN3CCCC3Cn3cccn3)n2)c1` (configuration not stated), for which the cytotoxicity at 10 µM was -12.7%.

On to `CCN(Cc1cccc2c1OCO2)C(=O)Nc1ccccn1`, for which the cytotoxicity at 10 µM was -21.7%. `Cc1cc(NC(=O)CN2CCC(N3CCNC3=O)CC2)on1`: the cytotoxicity at 10 µM was 2.99%.

For `Cc1cnn(CC2CCCN2C(=O)c2ccc(F)c(F)c2)c1` (configuration not stated), the cytotoxicity at 10 µM was -7.68%.

For `CCN(CC)CC(=O)N1CCCCC1c1nc(C)cs1` (configuration not stated), the cytotoxicity at 10 µM was -5.78%.

`COc1cc(CNC(=O)Nc2nnc(C(C)C)s2)ccn1`: the cytotoxicity at 10 µM was -8.24%. The figure for `O=C(CCOCC(F)(F)F)N1CCCC(n2ccnc2)C1` (configuration not stated) is -8.14%; for `CN(CCc1ccncc1)CC1CCCN1c1cccnn1` (configuration not stated) it is 1.09%.

As to `O=C(NCCCn1ccnc1)NCC(c1ccco1)N1CCCCC1` (configuration not stated), the cytotoxicity at 10 µM came out at 5.71%. Then `CCOc1ccc(OCC(O)CN2CCN(S(C)(=O)=O)CC2)cc1` (configuration not stated), with -36.8%. On to `O=C(c1csc(-c2cccs2)n1)N1CCCC1Cn1cccn1` (configuration not stated), for which the cytotoxicity at 10 µM was -4.69%. The figure for `CNC(=O)[C@@H](c1ccccc1OC)N1CCC[C@H]1C(=O)N1CC[C@@H](O)C1` is -2.71%. The figure for `CN1C(=O)CC(c2ccccc2)C12CCN(CCO)CC2` (configuration not stated) is 6.47%.

Take `Cc1cccc(C(=O)N2C[C@@H](OCc3ccncc3)[C@@H]3OCCC[C@@H]32)n1`: the cytotoxicity at 10 µM was -5.06%.

Take `CCN(C)c1ncnc2c1CCN(C(=O)c1cnccn1)CC2`: the cytotoxicity at 10 µM is -1.86%. As for `O=C(NCc1ccco1)[C@H]1CC[C@@H]2[C@@H](CCN2Cc2cccnc2)O1`, the cytotoxicity at 10 µM was -3.68%. The figure for `CN(C)CCN1C(=O)C[C@@H]2[C@@H]1CCN2S(=O)(=O)c1ccccc1` is -7.52%. The figure for `Cc1occc1C(=O)N1C[C@@H](OCc2cccnc2)[C@H]2OCCC[C@@H]21` is 3.16%.

Turning to `COCCO[C@H]1CCN(Cc2ccsc2)[C@H]1Cc1cccnc1`, the cytotoxicity at 10 µM is -2.57%. Then `O=C(c1ccncc1)N1CC[C@H]2[C@H]1CCN2S(=O)(=O)C1CC1`, with -126%. Then `Fc1cnc(N2CCCn3c(nnc3Cn3ccnc3)C2)nc1`, with -140%; and `CCNc1nc2cn(-c3ccc(Cl)cc3)c(=O)c-2c[nH]1`, with 7.67%; and `Cc1cc(CN2C[C@@H]3CC[C@H]2CN(Cc2c(C)noc2C)C3)ccc1F`, with -6.74%.
